Measurements pooled from the literature.
Each line is one published result; the experiments were not run side by side.
ERBB2: Receptor tyrosine-protein kinase erbB-2 (ERBB2, Homo sapiens, UniProt P04626)

Compound	target	test	conditions	endpoint	value
C=CC(=O)N1CCCN(C(=O)c2cc(Sc3cnc(NC(=O)C4CC4)s3)c(C)cc2OC)C[C@H]1C	Tyrosine-protein kinase ITK/TSK (ITK, Homo sapiens, UniProt Q08881)	enzyme activity, inhibitor	1 µM	inhibition	> 95%
C=CC(=O)N1CCC(COCC(=O)N2CCN(c3nc(-c4cnc(N)nc4C(F)F)nc(N4CCOC[C@@H]4C)n3)CC2)CC1	Mitogen-activated protein kinase kinase kinase 2 (MAP3K2, Homo sapiens, UniProt Q9Y2U5)	binding, competition with immobilised ligand	1 µM	remaining binding	97%
CC(C)OC(=O)CNc1cccc(CN(Cc2ccc(-n3cccn3)cc2)S(=O)(=O)c2cccnc2)n1	Alpha-2A adrenergic receptor (ADRA2A, Homo sapiens, UniProt P08913)	ligand displacement, radioligand	10 µM	inhibition	4%
Cc1cc([C@@H](C)Nc2ccccc2C(=O)O)c2nc(N3CCC(F)(F)CC3)c(C#N)c(=O)n2c1	Tyrosine-protein kinase ABL1, phosphorylated (ABL1, Homo sapiens, UniProt P00519)	binding, competition with immobilised ligand	1 µM	remaining binding	100%
O=C(COP(=O)(O)O)[C@@H](O)[C@H](O)[C@H](O)COP(=O)(O)O	Son of sevenless homolog 1 (SOS1, Homo sapiens, UniProt Q07889)	thermal stability	5 mM, lysate	ΔTm	-6.2 °C
CNc1ncc2c(/C=C/C(=O)N3CCC(OC)CC3)nn(Cc3cccc(C(F)(F)F)c3)c2n1	Tyrosine-protein kinase ABL1 (ABL1, Homo sapiens, UniProt P00519)	enzyme activity, inhibitor, radiometric	1 µM	remaining activity	92%
CN(C)C/C=C/C(=O)Nc1cc2c(Nc3ccc(F)c(Cl)c3)ncnc2cc1O[C@H]1CCOC1	ERBB2	cell-free assay, competition with immobilised ligand	10 µM	inhibition	~100%
COc1cc(-c2cncc3c2CN(C)Cc2cc(N4CCNCC4)ccc2-3)cc(OC)c1OC	ERBB2	enzyme activity, inhibitor	1 µM	remaining activity	106%
CCc1nn(C)c2nc(-c3ccc(C(=O)O)cc3)nc(NCc3ccc(F)cc3)c12	cGMP-dependent 3',5'-cyclic phosphodiesterase (PDE2A, Homo sapiens, UniProt O00408)	enzyme activity, inhibitor, radiometric	10 µM	inhibition	35.7%
O=C(O)CNc1cccc(CN(Cc2ccc(-n3cccn3)cc2)S(=O)(=O)c2cccnc2)n1	Carbonic anhydrase 1 (CA1, Homo sapiens, UniProt P00915)	enzyme activity, inhibitor	10 µM	inhibition	0%
